Assay results: ChEMBL document CHEMBL1136477, “beta-alanine dipeptides as MC4R agonists” (Bioorg Med Chem Lett, 2003)

Experiments:
Melanocortin receptor 4 [1] = molecular target: T1, Melanocortin receptor 4 (Homo sapiens, UniProt P32245); assay: Binding activity was measured using membranes of Hi5 cells expressing the human MC4R receptors; assay type: cell membranes, BTI-TN-5B1-4
[2] = Intrinsic activity was expressed as percent of maximal activity achieved by NDP-alpha-MSH.; assay type: functional
Outline: (§1)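 HEK293 cells stably expressing human MC4R (MEM, G418, 10% heat-inactivated FBS) seeded 5×10^4 cells/well overnight. Then 10 min at 37 °C with 0.1 mM IBMX and increasing compound (1% DMSO final). After lysis, cAMP read by SPA kit. EC50 by non-linear regression. Intrinsic activity is % of NDP-a-MSH maximum. Run twice or three times in duplicate.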

Melanocortin receptor 4 [3] = molecular target: T1, Melanocortin receptor 4; assay: Stimulation of adenylate cyclase in HEK293 cells expressing the human MC4R receptor was determined by measuring cAMP accumulation using the RPA559 SPA assay; assay type: functional, cell-based; outline: as §1

T1 sequence (P32245 whole entry): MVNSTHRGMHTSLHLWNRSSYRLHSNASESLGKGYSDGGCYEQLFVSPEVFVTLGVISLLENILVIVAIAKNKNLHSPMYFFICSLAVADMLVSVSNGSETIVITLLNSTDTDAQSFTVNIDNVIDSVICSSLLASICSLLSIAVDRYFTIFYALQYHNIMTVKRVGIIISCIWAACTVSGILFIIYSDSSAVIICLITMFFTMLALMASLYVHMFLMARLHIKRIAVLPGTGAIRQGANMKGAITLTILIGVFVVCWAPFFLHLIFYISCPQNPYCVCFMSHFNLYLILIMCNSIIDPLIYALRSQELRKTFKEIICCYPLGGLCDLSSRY

IC50 (Melanocortin receptor 4 [1]) [nM]	EC50 (Melanocortin receptor 4 [3]) [nM]	SMILES	Max stimulation [2] [%]
9		O=C(N[C@H](Cc1ccc(Cl)cc1)C(=O)N1CCC(Cn2cncn2)(C2CCCCC2)CC1)[C@H]1CCCNC1	
14		O=C(CCNCc1ccccc1)N[C@H](Cc1ccc(Cl)cc1)C(=O)N1CCC(Cn2cncn2)(C2CCCCC2)CC1	
22		O=C(CCNC(=O)[C@H]1CCCNC1)N[C@H](Cc1ccc(Cl)cc1)C(=O)N1CCC(Cn2cncn2)(C2CCCCC2)CC1	
30		CC(C)(CN)C(=O)N[C@H](Cc1ccc(Cl)cc1)C(=O)N1CCC(Cn2cncn2)(C2CCCCC2)CC1	
22		O=C(C[C@@H]1CCCN1)N[C@H](Cc1ccc(Cl)cc1)C(=O)N1CCC(Cn2cncn2)(C2CCCCC2)CC1	
110		O=C(CCN(Cc1ccccc1)Cc1ccccc1)N[C@H](Cc1ccc(Cl)cc1)C(=O)N1CCC(Cn2cncn2)(C2CCCCC2)CC1	
12		CC(=O)NCCC(=O)N[C@H](Cc1ccc(Cl)cc1)C(=O)N1CCC(Cn2cncn2)(C2CCCCC2)CC1	
		O=C(N[C@H](Cc1ccc(Cl)cc1)C(=O)N1CCC(Cn2cncn2)(C2CCCCC2)CC1)[C@H]1Cc2ccccc2CN1	99
11		CN(C)CCC(=O)NCCC(=O)N[C@H](Cc1ccc(Cl)cc1)C(=O)N1CCC(Cn2cncn2)(C2CCCCC2)CC1	
16		O=C(N[C@H](Cc1ccc(Cl)cc1)C(=O)N1CCC(Cn2cncn2)(C2CCCCC2)CC1)C1CNC1	
10	40	CN(C)CCC(=O)N[C@H](Cc1ccc(Cl)cc1)C(=O)N1CCC(Cn2cncn2)(C2CCCCC2)CC1	98
18		CC(C)(N)CC(=O)N[C@H](Cc1ccc(Cl)cc1)C(=O)N1CCC(Cn2cncn2)(C2CCCCC2)CC1	
90		O=C(CCNC(=O)c1ccccc1)N[C@H](Cc1ccc(Cl)cc1)C(=O)N1CCC(Cn2cncn2)(C2CCCCC2)CC1	
10	70	CNCCC(=O)N[C@H](Cc1ccc(Cl)cc1)C(=O)N1CCC(Cn2cncn2)(C2CCCCC2)CC1	98
25		O=C(CCNC(=O)[C@@H]1CCCNC1)N[C@H](Cc1ccc(Cl)cc1)C(=O)N1CCC(Cn2cncn2)(C2CCCCC2)CC1	
180		O=C(CCNC(=O)C(F)(F)F)N[C@H](Cc1ccc(Cl)cc1)C(=O)N1CCC(Cn2cncn2)(C2CCCCC2)CC1	
12		O=C(CCN1CCCCC1)NCCC(=O)N[C@H](Cc1ccc(Cl)cc1)C(=O)N1CCC(Cn2cncn2)(C2CCCCC2)CC1	
16	170	NCCC(=O)N[C@H](Cc1ccc(Cl)cc1)C(=O)N1CCC(Cn2cncn2)(C2CCCCC2)CC1	92
21		COCC(=O)NCCC(=O)N[C@H](Cc1ccc(Cl)cc1)C(=O)N1CCC(Cn2cncn2)(C2CCCCC2)CC1	
12		O=C(N[C@H](Cc1ccc(Cl)cc1)C(=O)N1CCC(Cn2cncn2)(C2CCCCC2)CC1)[C@@H]1CCCNC1	
